Assay results reported in ChEMBL document CHEMBL2163272, “Design, synthesis, and preclinical evaluations of novel 4-substituted 1,5-diarylanilines as potent HIV-1 non-nucleoside reverse transcriptase inhibitor (NNRTI) drug candidates” (J Med Chem, 2012).
pEC50: −log10 of the molar value. Converted amounts (≈) assume the structure as drawn.

What was measured:
[1] = Cytotoxicity against human TZM-bl cells after 4 days by XTT assay; format: cell-based; details: 96 h
How it was run: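 TZM-bl cells (5 × 10^5/mL) exposed to graded compound concentrations at 37 °C for 4 days. XTT (1 mg/mL) with 0.02 μM PMS added, and absorbance at 450 nm read after 4 h.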

[2] = Aqueous solubility of the compound at pH 7.4 after 4 hrs; format: physicochemical; details: buffer, pH 7.4, 4 h
[3] = system: Human immunodeficiency virus 1; test: Antiviral activity against HIV-1 NL4-3 infected in human TZM-bl cells assessed as inhibition of viral replication after 2 days by luciferase reporter gene based luminescence assay; format: functional, organism-based; details: Human immunodeficiency virus 1, NL4-3, TZM-bl, 48 h
How it was run: (§1)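 Single-round infection of TZM-bl cells with 200 TCID50 virus (NL4-3 for wild type) in the presence of graded compound concentrations. Luciferase luminescence was read two days after infection. Run at least in triplicate; mean ± SD reported.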

[4] = Aqueous solubility of the compound at pH 2.0 after 4 hrs; format: physicochemical; details: for solubility: buffer, pH 2, 4 h; for solubility at 4 h: aqueous, pH 2
Liver microsomes [5] = test: Half life in human liver microsomes at 1 uM; format: ADME, Microsome
How it was run: (§2)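 Compound at 1 μM final in 0.1 M potassium phosphate pH 7.4 with 0.1 mg/mL human liver microsomes and 5 mM MgCl2, 37 °C. Started with NADPH (1.0 mM final) and quenched with ice-cold ACN at 0, 5, 15, 30, 60 min; duplicate.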

Caco-2 = test: Apparent permeability of the compound in human Caco2 cells; format: ADME, cell-based
[6] = Selectivity index, ratio of CC50 for human TZM-bl cells to EC50 for HIV-1NL4-3; format: toxicity, cell-based; details: read-out: Ratio CC50/EC50
Liver microsomes [7] = test: Intrinsic clearance in human liver microsomes at 1 uM; format: ADME, Microsome; how it was run: as §2
[8] = system: Human immunodeficiency virus 1; test: Ratio of EC50 for multidrug-resistant HIV-1 RTMDR to EC50 for wild type HIV-1 NL4-3; format: functional
[9] = system: Human immunodeficiency virus 1; test: Antiviral activity against HIV-1 harboring reverse transcriptase E138K mutant infected in human TZM-bl cells assessed as inhibition of viral replication after 2 days by luciferase reporter gene based luminescence assay; format: functional, organism-based; details: Human immunodeficiency virus 1, TZM-bl, 48 h; how it was run: as §1
[10] = system: Human immunodeficiency virus 1; test: Ratio of EC50 for HIV-1 harboring reverse transcriptase K101E mutant to EC50 for wild type HIV-1 NL4-3; format: functional
[11] = system: Human immunodeficiency virus 1; test: Antiviral activity against HIV-1 harboring reverse transcriptase K101E mutant infected in human TZM-bl cells assessed as inhibition of viral replication after 2 days by luciferase reporter gene based luminescence assay; format: functional, organism-based; details: Human immunodeficiency virus 1, TZM-bl, 48 h
How it was run: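 Single-round infection of TZM-bl cells with 200 TCID50 virus (NL4-3 for wild type) in the presence of graded compound concentrations. Luciferase luminescence was read two days after infection. […] Run at least in triplicate; mean ± SD reported.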

[12] = system: Human immunodeficiency virus 1; test: Ratio of EC50 for HIV-1 harboring reverse transcriptase E138K mutant to EC50 for wild type HIV-1 NL4-3; format: functional
[13] = system: Human immunodeficiency virus 1; test: Antiviral activity against multidrug-resistant HIV-1 RTMDR infected in human TZM-bl cells assessed as inhibition of viral replication after 2 days by luciferase reporter gene based luminescence assay; format: functional, organism-based; details: Human immunodeficiency virus 1, RTMDR, 48 h; how it was run: as §1

Row | SMILES | CC50 [1] | solubility [2] | pEC50 [3] | solubility [4] | t1/2 (Liver microsomes [5]) | selectivity ratio [6] | intrinsic clearance (CLint) (Liver microsomes [7]) | other results
1 | Cc1cc(/C=C/C#N)cc(C)c1Oc1cc(Nc2ccc(C#N)cc2)c(N)cc1[N+](=O)[O-] | > 24400 nM | 0.29 µg/mL (≈ 0.682 µM) | 9.20 | 0.29 µg/mL (≈ 0.682 µM) | 47.8 min | – | – | Papp (Caco-2): < 2 ×10⁻⁶ cm/s
2 | COC(=O)c1cc(N)c(Nc2ccc(C#N)cc2)cc1Oc1c(C)cc(/C=C/C#N)cc1C | > 22800 nM | – | – | – | 283 min | > 8320 | 20 µL/min/mg | –
3 | Cc1cc(/C=C/C#N)cc(C)c1Oc1cc(Nc2ccc(C#N)cc2)c(N)cc1C(=O)O | – | – | – | – | – | 65 | – | –
4 | Cc1cc(/C=C/C#N)cc(C)c1Oc1cc(Nc2ccc(C#N)cc2)c(N)cc1C(N)=O | > 23600 nM | – | – | – | – | > 27100 | – | Ratio EC50 [8]: 2.1; solubility at 4 h [4]: 2.09 µg/mL (≈ 4.94 µM); pEC50 [9]: 8.05; Ratio EC50 [10]: 9.5; pEC50 [11]: 8.08; Ratio EC50 [12]: 10.3; pEC50 [13]: 8.74
5 | CNC(=O)c1cc(N)c(Nc2ccc(C#N)cc2)cc1Oc1c(C)cc(/C=C/C#N)cc1C | > 9200 nM | – | – | – | 44.8 min | > 1610 | 150 µL/min/mg | –
6 | Cc1cc(/C=C/C#N)cc(C)c1Oc1cc(Nc2ccc(C#N)cc2)c(N)cc1CO | – | – | – | – | – | 30800 | – | Ratio EC50 [8]: 0.7; solubility at 4 h [4]: 20.9 µg/mL (≈ 50.9 µM); pEC50 [9]: 8.41; Ratio EC50 [10]: 6.4; pEC50 [11]: 8.47; Ratio EC50 [12]: 7.4; pEC50 [13]: 9.40
7 | Cc1cc(CO)cc(C)c1Oc1cc(Nc2ccc(C#N)cc2)c(N)cc1CO | 15900 nM | – | 8.00 | – | – | 1590 | – | –
8 | CNC(=O)c1cc2ncn(-c3ccc(C#N)cc3)c2cc1Oc1c(C)cc(/C=C/C#N)cc1C | > 890000 nM | – | < 6.66 | – | – | – | – | –
9 | CNC(=O)c1cc2ncn(-c3ccc(C#N)cc3)c2cc1Oc1c(C)cc(CCC#N)cc1C | > 890000 nM | – | < 6.66 | – | – | – | – | –
10 | CC(=O)/C=C/c1cc(C)c(Oc2cc(Nc3ccc(C#N)cc3)c(N)cc2C(F)(F)F)c(C)c1 | > 8600 nM | – | 7.96 | – | – | > 789 | – | –
11 | CC(=O)CCc1cc(C)c(Oc2cc(Nc3ccc(C#N)cc3)c(N)cc2C(F)(F)F)c(C)c1 | 11100 nM | 0.16 µg/mL (≈ 0.342 µM) | 8.16 | 0.28 µg/mL (≈ 0.599 µM) | – | 1620 | – | –
12 | Cc1cc(C#N)cc(C)c1Oc1cc(Nc2ccc(C#N)cc2)c(N)cc1C(F)(F)F | 13300 nM | 0.26 µg/mL (≈ 0.616 µM) | 8.42 | 0.96 µg/mL (≈ 2.27 µM) | – | 3510 | – | –
13 | Cc1cc(N)cc(C)c1Oc1cc(Nc2ccc(C#N)cc2)c(N)cc1C(F)(F)F | 15800 nM | – | 7.86 | – | – | 1140 | – | –
14 | Cc1cc(/C=C/C#N)cc(C)c1Oc1cc(Nc2ccc(C#N)cc2)c(N)cc1C(F)(F)F | 15000 nM | 0.24 µg/mL (≈ 0.535 µM) | 8.03 | 0.42 µg/mL (≈ 0.937 µM) | 45 min | 1600 | 150 µL/min/mg | –
15 | Cc1cc(CCC#N)cc(C)c1Oc1cc(Nc2ccc(C#N)cc2)c(N)cc1C(F)(F)F | > 7100 nM | 0.24 µg/mL (≈ 0.533 µM) | 8.95 | – | 55.7 min | – | 120 µL/min/mg | –
16 | Cc1cc(/C=C/C#N)cc(C)c1Oc1cc(Nc2ccc(C#N)cc2)c(N)cc1S(N)(=O)=O | > 21800 nM | – | 7.03 | – | – | > 233 | – | –
17 | Cc1cc(CCC#N)cc(C)c1Oc1cc(Nc2ccc(C#N)cc2)c(N)cc1S(N)(=O)=O | 11100 nM | – | 6.42 | – | – | 29.2 | – | –
18 | COC(=O)c1cc(N)c(Nc2ccc(C#N)cc2)cc1Oc1c(C)cc(CCC#N)cc1C | > 22700 nM | 1.21 µg/mL (≈ 2.75 µM) | 8.36 | 21.8 µg/mL (≈ 49.5 µM) | 186 min | > 5260 | 40 µL/min/mg | Ratio EC50 [8]: 0.9; pEC50 [9]: 8.12; Ratio EC50 [10]: 3.2; pEC50 [11]: 7.85; Ratio EC50 [12]: 1.7; pEC50 [13]: 8.39
19 | Cc1cc(CCC#N)cc(C)c1Oc1cc(Nc2ccc(C#N)cc2)c(N)cc1C(=O)O | 14300 nM | – | 7.02 | – | – | 149 | – | –
20 | Cc1cc(CCC#N)cc(C)c1Oc1cc(Nc2ccc(C#N)cc2)c(N)cc1C(N)=O | > 9400 nM | 0.06 µg/mL (≈ 0.141 µM) | 8.86 | 9.11 µg/mL (≈ 21.4 µM) | 42 min | > 6760 | 160 µL/min/mg | –
21 | CNC(=O)c1cc(N)c(Nc2ccc(C#N)cc2)cc1Oc1c(C)cc(CCC#N)cc1C | > 9100 nM | 8.28 µg/mL (≈ 18.8 µM) | 8.56 | 44.7 µg/mL (≈ 102 µM) | 55.7 min | > 3330 | 120 µL/min/mg | Ratio EC50 [8]: 2.9; pEC50 [9]: 8.00; Ratio EC50 [10]: 5.1; pEC50 [11]: 7.85; Ratio EC50 [12]: 3.7; pEC50 [13]: 8.10
22 | Cc1cc(CCC#N)cc(C)c1Oc1cc(Nc2ccc(C#N)cc2)c(N)cc1C(=O)NN | > 22700 nM | – | 7.72 | – | – | > 1190 | – | –
23 | Cc1cc(CCC#N)cc(C)c1Oc1cc(Nc2ccc(C#N)cc2)c(N)cc1CO | > 23800 nM | 18.8 µg/mL (≈ 45.6 µM) | 9.41 | 89.8 µg/mL (≈ 218 µM) | 20.9 min | > 61000 | 330 µL/min/mg | Ratio EC50 [8]: 4.6; pEC50 [9]: 8.54; Ratio EC50 [10]: 8.7; pEC50 [11]: 8.47; Ratio EC50 [12]: 7.4; pEC50 [13]: 8.74
24 | Cc1cc(CCC#N)cc(C)c1Oc1cc(Nc2ccc(C#N)cc2)c(N)cc1N | > 25000 nM | – | 8.14 | – | – | > 3420 | – | –
25 | Cc1cc(C#N)cc(C)c1Oc1nc(Nc2ccc(C#N)cc2)nc(N)c1Br [ETRAVIRINE] | – | – | 8.82 | – | – | – | – | –
